Measured values taken from ChEMBL document CHEMBL3864180, “Buried Hydrogen Bond Interactions Contribute to the High Potency of Complement Factor D Inhibitors” (ACS Med Chem Lett, 2016).

Assays:
Complement factor D [1] = molecular target: T1, Complement factor D (Homo sapiens, UniProt P00746); test: Binding affinity to complement factor D (unknown origin)
Complement factor D [2] = molecular target: T1, Complement factor D; test: Binding affinity to recombinant human C-terminal 6His-tagged/biotinylated complement factor D (26 to 253 residues) expressed in Sf9 insect cells assessed as dissociation constant measured after 300 to 1800 secs by biolayer interferometry method
Complement factor D [3] = molecular target: T1, Complement factor D; test: Inhibition of recombinant human C-terminal 6His-tagged complement factor D (26 to 253 residues) expressed in Sf9 insect cells preincubated for 1 hr followed by addition of Z-Lys-thiobenzyl ester as substrate measured over 50 mins at 1 min interval
Procedure, shortened: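 Enzyme was recombinant human factor D expressed in Sf9 insect cells. Substrate Z-Lys-thiobenzyl ester, read by absorbance. OD was converted to product concentration with an extinction coefficient of 13260 M-1cm-1 and a 0.29 cm path correction.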

Complement factor D [4] = molecular target: T1, Complement factor D; test: Binding affinity to recombinant human C-terminal 6His-tagged/biotinylated complement factor D (26 to 253 residues) expressed in Sf9 insect cells by biolayer interferometry method
Procedure, shortened: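 Biotinylated recombinant human factor D expressed in Sf9 insect cells; direct binding read by bio-layer interferometry. Kd taken from the mean of two independent experiments, with standard deviations.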

Complement factor D [5] = molecular target: T1, Complement factor D; test: Competitive inhibition of human complement factor D preincubated for 1 hr followed by addition of Z-Lys-thiobenzyl ester as substrate measured over 50 mins at 1 min interval
Procedure, shortened: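 Enzyme was factor D purified from normal human serum. Substrate Z-Lys-thiobenzyl ester (Z-Lys-Sbzl), read by absorbance. IC50 is the average of at least two independent triplicate experiments.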

Complement factor D [6] = molecular target: T1, Complement factor D; test: Binding affinity to recombinant human C-terminal 6His-tagged/biotinylated complement factor D (26 to 253 residues) expressed in Sf9 insect cells assessed as association constant measured after 300 to 900 secs by biolayer interferometry method

T1 sequence (P00746 whole entry, the tested form may be a part): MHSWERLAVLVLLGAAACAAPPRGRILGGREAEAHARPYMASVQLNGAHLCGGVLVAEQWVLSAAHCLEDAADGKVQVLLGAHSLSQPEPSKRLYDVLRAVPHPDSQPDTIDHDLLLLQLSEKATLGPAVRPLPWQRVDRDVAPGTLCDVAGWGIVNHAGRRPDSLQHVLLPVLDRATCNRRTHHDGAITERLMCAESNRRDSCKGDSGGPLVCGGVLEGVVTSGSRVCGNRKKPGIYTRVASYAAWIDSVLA

K (Complement factor D [2]) [s⁻¹]	IC50 (Complement factor D [3]) [nM]	Kd (Complement factor D [4]) [nM]	IC50 (Complement factor D [5]) [nM]	K (Complement factor D [6]) [M⁻¹ s⁻¹]	SMILES	IC50 (Complement factor D [1]) [nM]
					O=c1[nH]c2ccccc2c(=O)o1	2900
0.00327	19	18.9	27.3	173000	NC(=O)c1nn(CC(=O)N2CCS[C@H]2C(=O)Nc2cccc(Br)n2)c2ncccc12	
					N=C(N)c1cc2ccc(OC(=O)c3cccs3)cc2s1	98
0.00361		17	31.9	212000	NC(=O)c1nn(CC(=O)N2[C@@H]3C[C@@H]3C[C@H]2C(=O)Nc2cccc(Br)n2)c2ncccc12	
0.292				132000	O=C(Nc1cccc(Br)n1)[C@@H]1SCCN1C(=O)Cn1ncc2ccccc21	
0.189				15800	O=C(Nc1cccc(Br)n1)[C@@H]1C[C@H]2C[C@H]2N1C(=O)Cn1ncc2ccccc21	
